Where no end group is shown, it is not given here. [ ]: non-standard residue; d: D form. Arg(Me2a) = CN(C)C(=N)NCCC[C@H](N)C(=O)O; Arg(Me2s) = CN=C(NC)NCCC[C@H](N)C(=O)O; pS = N[C@@H](COP(=O)(O)O)C(=O)O
The substances below were run against T1, hNatD (Homo sapiens, UniProt Q86UY6) (assay: MALDI-MS acetylation assay). Details: relative to wild-type H4-5.
Type: biochemical
Method in brief: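 Human NatD 50 nM with 50 µM AcCoA in 25 mM HEPES, 150 mM NaCl, pH 7.5, 25 °C. Reaction started by adding peptide in 2-fold dilutions. Cysteine peptides were pre-reduced with DTT and diluted in buffer containing 10 mM DTT. Timed aliquots were quenched 1:1 in 0.1% TFA and spotted with CHCA for MALDI-MS of acetylated product. Initial slopes were fitted to Michaelis-Menten or substrate-inhibition models, in duplicate.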
For CGRGK [S1C], the “fold reduction in kcat/Km compared to H4-5” value (shortened to “fold reduction … to H4-5”) was ~ 100 fold. With “S1F: oncohistone H4/H2A pentapeptide with S1F mutation (FGRGK-NH2)” the “fold reduction … to H4-5” value was “over 1,000 fold”. SGCGK [R3C] was tested, and the “fold reduction … to H4-5” value was 17 fold.

What follows are substances tested against T1, hNatD (assay: Continuous fluorescence-based acetylation assay). Details: G4V relative to G4D.
Type: biochemical
Method in brief: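 hNatD activity monitored continuously by fluorescence at 25 °C. All components except peptide were preincubated for 10 min, then the reaction was started with varying peptide concentrations. For AcCoA characterization, the peptide substrate was fixed at 50 μM. Readings were taken at 400–415 nm and 460–485 nm. Signal was converted to CoA via a standard curve, and initial velocities were fit to Michaelis-Menten or substrate-inhibition models. Run at least in duplicate.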
With “G4V: oncohistone H4/H2A pentapeptide with G4V mutation (SGRVK-NH2)” the “fold higher kcat/Km for G4V than G4D” value was 7 fold.

Same assay, conditions: H2A peptide vs H4 peptide of the same length
With “H2A-12: C-terminal truncated H2A synthetic peptide, 12 residues (SGRGKQGGKARA-NH2; UniProt P0C0S8 2-13, looked up, fragment)” the “fold reduction in kcat/Km compared to corresponding H4 peptides” value was “about 4 fold”.

Same assay, conditions: SMARCD2-derived pentapeptide vs H4-5 (also H2A-5)
In the case of SGRGA, the “fold difference in kcat and kcat/Km compared to H4-5” value is reported as “less than 2 fold”.

Same assay, conditions: fluorescence assay; compared to H4-5
With “H4K5ac: H4 pentapeptide with Lys5 acetylation (SGRGK(Ac)-NH2)” the “kinetic parameters relative to unmodified H4-5 (in words)” value was “comparable kinetic parameters”.

Same assay, conditions: normalized to wild-type H4-5; fluorescence assay
For “G2E: oncohistone H4/H2A pentapeptide with G2E mutation (SERGK-NH2)”, the “fold decrease in kcat compared to H4-5” value was 3 fold. With “G4D: oncohistone H4/H2A pentapeptide with G4D mutation (SGRDK-NH2)” the “fold decrease in kcat compared to H4-5” value was “less than 2 fold”. In the case of “G4S: oncohistone H4/H2A pentapeptide with G4S mutation (SGRSK-NH2)”, the “fold decrease in kcat compared to H4-5” value is reported as 7 fold and the “fold reduction … to H4-5” value is reported as 17 fold. “G4V: oncohistone H4/H2A pentapeptide with G4V mutation (SGRVK-NH2)” was tested, and the “fold decrease in kcat compared to H4-5” value was “less than 2 fold”. With “H4R3me1: H4 pentapeptide with Arg3 monomethylation (SG[Rme1]GK-NH2; UniProt P62805 2-6, looked up, fragment)” the “fold reduction … to H4-5” value was 3.6 fold. In the case of “H4R3me2a: H4 pentapeptide with Arg3 asymmetric dimethylation (SG[Arg(Me2a)]GK-NH2; UniProt P62805 2-6, looked up, fragment)”, the “fold reduction … to H4-5” value is reported as 8 fold. “H4R3me2s: H4 pentapeptide with Arg3 symmetric dimethylation (SG[Arg(Me2s)]GK-NH2)” was tested, and the “fold reduction … to H4-5” value was 17 fold. In the case of “H4pS1: H4 pentapeptide with Ser1 phosphorylation ([pS]GRGK-NH2)”, the “fold decrease in kcat compared to H4-5” value is reported as 2.3 fold and the “fold reduction … to H4-5” value is reported as “over 100 fold”. With “R3H: oncohistone H4/H2A pentapeptide with R3H mutation (SGHGK-NH2)” the “fold decrease in kcat compared to H4-5” value was 1.5 fold and the “fold reduction … to H4-5” value was 6.5 fold. With “R3Q: oncohistone H4/H2A pentapeptide with R3Q mutation (SGQGK-NH2)” the “fold decrease in kcat compared to H4-5” value was 3 fold and the “fold reduction … to H4-5” value was 200 fold. “S1L: oncohistone H4/H2A pentapeptide with S1L mutation (LGRGK-NH2)” was tested, and the “fold decrease in kcat compared to H4-5” value was 5 fold.
